Measurements reported in ChEMBL document CHEMBL2169800 (J Med Chem, 2012).

What was measured:
[1] = biological target: T1, Prostaglandin G/H synthase 1 (Ovis aries, UniProt P05979); assay: Inhibition of ovine COX1 pre-incubated for 10 mins before arachidonic acid substrate addition by enzyme immunoassay
T1 sequence (P05979 whole entry): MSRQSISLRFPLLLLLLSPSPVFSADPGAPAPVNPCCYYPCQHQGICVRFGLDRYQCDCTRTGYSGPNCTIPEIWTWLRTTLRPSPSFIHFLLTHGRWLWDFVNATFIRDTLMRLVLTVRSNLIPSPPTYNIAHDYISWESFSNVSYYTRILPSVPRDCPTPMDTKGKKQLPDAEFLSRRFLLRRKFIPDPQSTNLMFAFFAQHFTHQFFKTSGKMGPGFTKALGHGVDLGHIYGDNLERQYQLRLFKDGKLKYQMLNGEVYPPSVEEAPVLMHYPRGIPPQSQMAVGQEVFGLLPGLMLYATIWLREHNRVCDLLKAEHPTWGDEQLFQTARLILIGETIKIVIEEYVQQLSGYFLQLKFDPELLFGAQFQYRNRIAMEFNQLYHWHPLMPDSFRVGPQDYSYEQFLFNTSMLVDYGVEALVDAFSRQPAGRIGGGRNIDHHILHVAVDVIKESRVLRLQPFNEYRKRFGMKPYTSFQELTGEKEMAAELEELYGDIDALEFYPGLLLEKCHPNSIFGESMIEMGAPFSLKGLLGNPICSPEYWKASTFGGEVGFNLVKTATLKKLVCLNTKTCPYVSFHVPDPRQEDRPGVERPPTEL
In short: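 Ovine COX-1 pre-incubated with inhibitor for 10 min at 37 °C, then 5 μM arachidonic acid for 2 min at 37 °C. Stopped with HCl; PGH2 reduced to PGF2α with SnCl2 and measured by competitive EIA (PG antibody, PG-acetylcholinesterase conjugate), absorbance at 412 nm.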

[2] = biological target: T2, Prostaglandin G/H synthase 2 (Homo sapiens, UniProt P35354); assay: Inhibition of human COX2 pre-incubated for 10 mins before substrate addition by enzyme immunoassay
T2 sequence (P35354 whole entry): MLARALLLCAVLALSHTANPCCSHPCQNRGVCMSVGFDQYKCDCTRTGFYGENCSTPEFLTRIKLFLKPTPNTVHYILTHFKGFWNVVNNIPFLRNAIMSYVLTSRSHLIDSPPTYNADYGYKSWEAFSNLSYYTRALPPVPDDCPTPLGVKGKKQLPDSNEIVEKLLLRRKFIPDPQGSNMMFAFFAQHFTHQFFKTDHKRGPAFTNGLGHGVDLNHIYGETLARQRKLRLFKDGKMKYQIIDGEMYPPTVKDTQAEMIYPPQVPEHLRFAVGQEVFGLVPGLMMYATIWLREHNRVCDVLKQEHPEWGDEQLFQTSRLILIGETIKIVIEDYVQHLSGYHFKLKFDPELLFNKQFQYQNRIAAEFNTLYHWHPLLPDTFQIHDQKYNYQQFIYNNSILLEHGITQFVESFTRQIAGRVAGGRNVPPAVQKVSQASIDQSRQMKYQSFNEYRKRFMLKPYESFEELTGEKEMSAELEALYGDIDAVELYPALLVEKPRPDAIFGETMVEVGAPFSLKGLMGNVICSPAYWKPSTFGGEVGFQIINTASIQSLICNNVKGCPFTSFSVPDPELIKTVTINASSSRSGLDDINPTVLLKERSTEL

[3] = biological target: T3, Fatty-acid amide hydrolase 1 (Rattus norvegicus, UniProt P97612); assay: Inhibition of FAAH in rat brain homogenates pre-incubated for 10 mins before addition of [3H]anandamide and [3H]AEA substrates for 30 mins by liquid scintillation counting; assay type: tissue-based; conditions: read-out: IC50
T3 sequence (P97612 whole entry): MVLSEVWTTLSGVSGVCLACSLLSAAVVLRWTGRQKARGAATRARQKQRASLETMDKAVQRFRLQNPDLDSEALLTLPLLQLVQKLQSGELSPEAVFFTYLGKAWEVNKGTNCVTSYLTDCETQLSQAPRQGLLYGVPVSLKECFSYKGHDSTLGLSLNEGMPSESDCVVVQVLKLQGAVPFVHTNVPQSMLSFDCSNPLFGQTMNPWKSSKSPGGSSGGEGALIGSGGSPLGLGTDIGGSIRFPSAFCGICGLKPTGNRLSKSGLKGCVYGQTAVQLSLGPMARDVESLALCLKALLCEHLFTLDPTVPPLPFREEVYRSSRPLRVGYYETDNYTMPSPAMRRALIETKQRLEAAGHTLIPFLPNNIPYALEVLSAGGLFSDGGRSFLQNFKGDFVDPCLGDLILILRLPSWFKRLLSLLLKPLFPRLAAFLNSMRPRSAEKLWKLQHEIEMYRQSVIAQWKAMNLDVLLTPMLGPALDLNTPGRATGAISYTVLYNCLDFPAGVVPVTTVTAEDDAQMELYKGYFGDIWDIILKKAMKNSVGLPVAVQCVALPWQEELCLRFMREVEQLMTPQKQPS
In short: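 Rat whole-brain homogenate (50 ug protein/sample) in 50 mM TRIS pH 7.4, 0.05 % fatty acid free BSA; inhibitor pre-incubated 10 min, then 1 uM unlabelled AEA plus 0.6 nM [3H]-AEA added for 30 min at 37°C. Stopped with cold 1:1 CHCl3/MeOH; aqueous phase counted.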

C[C@H](C(=O)O)c1ccc2c(c1)[nH]c1ccc(Cl)cc12
IC50 [1]: 5.6 µM

C[C@@H](C(=O)O)c1ccc2c(c1)[nH]c1ccc(Cl)cc12
IC50 [1]: > 100 µM

C[C@H](C(=O)O)c1ccc2c3cc(Cl)ccc3n(C(=O)c3ccc(Cl)cc3)c2c1
IC50 [1]: 45 µM
IC50 [2]: 46.5 µM
IC50 [3]: > 100 µM

C[C@@H](C(=O)O)c1ccc2c3cc(Cl)ccc3n(C(=O)c3ccc(Cl)cc3)c2c1
IC50 [1]: > 100 µM
IC50 [2]: > 100 µM
IC50 [3]: 14.9 µM

C[C@H](C(=O)O)c1ccc2c3cc(Cl)ccc3n(C(=O)c3cocn3)c2c1
IC50 [1]: 4.1 µM
IC50 [2]: 2.5 µM
IC50 [3]: > 100 µM

C[C@@H](C(=O)O)c1ccc2c3cc(Cl)ccc3n(C(=O)c3cocn3)c2c1
IC50 [1]: > 100 µM
IC50 [2]: > 100 µM
IC50 [3]: 53.2 µM

COc1cccc(Cn2c3ccc(Cl)cc3c3ccc(C(C)C(=O)O)cc32)c1 (racemic)
IC50 [1]: > 100 µM
IC50 [2]: > 100 µM
IC50 [3]: 32.5 µM

CC(C(=O)O)c1ccc2c3cc(Cl)ccc3n(C(=O)c3ccc(F)cc3)c2c1 (racemic)
IC50 [1]: > 100 µM
IC50 [2]: > 100 µM
IC50 [3]: 30.9 µM

COc1ccc(C(=O)n2c3ccc(Cl)cc3c3ccc(C(C)C(=O)O)cc32)cc1 (racemic)
IC50 [1]: > 100 µM
IC50 [2]: > 100 µM
IC50 [3]: 10.6 µM

CC(C(=O)O)c1ccc2c3cc(Cl)ccc3n(C(=O)c3cccc(Cl)c3)c2c1 (racemic)
IC50 [1]: > 100 µM
IC50 [2]: > 100 µM
IC50 [3]: 20.1 µM

CC(C(=O)O)c1ccc2c3cc(Cl)ccc3n(C(=O)c3ccccc3Cl)c2c1 (racemic)
IC50 [1]: > 100 µM
IC50 [2]: > 100 µM
IC50 [3]: 59.6 µM

CC(C(=O)O)c1ccc2c3cc(Cl)ccc3n(C(=O)c3ccc(Cl)c(Cl)c3)c2c1 (racemic)
IC50 [1]: > 100 µM
IC50 [2]: > 100 µM
IC50 [3]: > 100 µM

CC(C(=O)O)c1ccc2c3cc(Cl)ccc3n(C(=O)c3cocn3)c2c1 (racemic)
IC50 [1]: 30 µM
IC50 [2]: 27.8 µM
IC50 [3]: 84.8 µM

CC(C(=O)O)c1ccc2c3cc(Cl)ccc3n(C(=O)c3cnc[nH]3)c2c1 (racemic)
IC50 [1]: 12.8 µM
IC50 [2]: > 100 µM
IC50 [3]: 5.6 µM

CC(C(=O)O)c1ccc2c3cc(Cl)ccc3n(C(=O)c3cscn3)c2c1 (racemic)
IC50 [1]: > 100 µM
IC50 [2]: > 100 µM
IC50 [3]: > 100 µM

CC(C(=O)O)c1ccc2c3cc(Cl)ccc3n(C)c2c1 (racemic)
IC50 [1]: > 100 µM
IC50 [2]: > 100 µM
IC50 [3]: 15.5 µM

CC(C(=O)O)c1ccc2c3cc(Cl)ccc3n(Cc3ccccc3)c2c1 (racemic)
IC50 [1]: > 100 µM
IC50 [2]: > 100 µM
IC50 [3]: 23.3 µM

CC(C(=O)O)c1ccc2c3cc(Cl)ccc3n(Cc3ccc(C#N)cc3)c2c1 (racemic)
IC50 [1]: > 100 µM
IC50 [2]: > 100 µM
IC50 [3]: 33.4 µM

CC(C(=O)O)c1ccc2c3cc(Cl)ccc3n(Cc3ccc(Cl)cc3)c2c1 (racemic)
IC50 [1]: > 100 µM
IC50 [2]: > 100 µM
IC50 [3]: 10.2 µM

COc1ccc(Cn2c3ccc(Cl)cc3c3ccc(C(C)C(=O)O)cc32)cc1 (racemic)
IC50 [1]: > 100 µM
IC50 [2]: > 100 µM
IC50 [3]: 8.4 µM
